Data: publication PMC11568512 (Chemical communications (Cambridge, England), 2024)

Columns and labels:
[1] = test system: tested cancer cell lines (MDA-MB-231, A2780); assay: Antiproliferative activity, text summary over tested cancer cell lines; format: cell-based; conditions: 72 h, read-out: IC50 range in the tested cancer cell lines
[2] = test system: A2780; assay: Antiproliferative activity, resazurin assay; format: cell-based; conditions: Homo sapiens, A2780, 72 h, read-out: IC50 A2780
[3] = test system: transferrin receptor 1 (TfR1); assay: Western blot of iron handlers; format: cell-based; conditions: DFX 50 μM, QT and IQT 5 μM, FAC 50 μM
Procedure, shortened: (§1)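 A2780 cancer cells were exposed to test compounds (5 μM) or the reference iron chelator deferasirox (50 μM), with DMSO vehicle as control. Transferrin receptor 1 and ferritin heavy chain were probed by Western blot as markers of iron signalling. Statistics used t-tests versus DMSO vehicle.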

[4] = test system: ferritin heavy chain (ferritin H); assay: Western blot of iron handlers; format: cell-based; conditions: DFX 50 μM, QT and IQT 5 μM, FAC 50 μM
Procedure, shortened: as §1

[5] = test system: MDA-MB-231; assay: Antiproliferative activity, resazurin assay; format: cell-based; conditions: Homo sapiens, MDA-MB-231, 72 h, read-out: IC50 MDA-MB-231
[6] = test system: A2780 cells; assay: Cell cycle analysis by flow cytometry; format: cell-based; conditions: A2780, 24-hour incubation, DFX 50 μM, QT and IQT 5 μM
[7] = cited from earlier work

Molecule	IC50 [1]	IC50 [2]	TfR1 expression level [3]	ferritin H expression level [4]	IC50 [5]	cell cycle effect [6]	reduction in FBS [7]
O=C(O)c1ccc(-n2nc(-c3ccccc3O)nc2-c2ccccc2O)cc1 [DFX, deferasirox]	10 to 20 µM	12 ± 2 µM	upregulation of TfR1	degradation of ferritin	15 ± 2 µM	cell accumulation in the S-phase	–
Cc1nc(-[n+]2nc(-c3ccccc3)nn2-c2ccccc2)sc1C.[Br-] [MTT, 3-(4,5-dimethyl-2-thiazolyl)-2,5-diphenyl-tetrazolium]	–	–	–	–	–	–	prone to reduction in FBS
ferric ammonium citrate [FAC]	–	–	decreased TfR1 expression	upregulation of ferritin	–	–	–
